Where “and” joins values, the source holds several entries; their conditions need not be identical. Identical values can stand only once.
System: U2OS
Test: Multiplex assay against U2OS
Format: toxicity, cell-based
Conditions: human
In short: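 Live cells carried four stains from seeding: Hoechst33342, BioTracker Green Microtubule Cytoskeleton Dye, MitoTracker Red and Annexin V Alexa Fluor 680. They were imaged on a CQ1 microscope at 37°C and 5% CO2 after compound addition. Using CellPathfinder machine-learning gating, cells were split into Hoechst high-intensity objects or normal cells, normal cells into healthy, pyknosed or fragmented nuclei, and pyknosed cells into mitotic or apoptotic; tubulin, mitochondrial-mass and membrane-permeability phenotypes are per cents of healthy-nucleus cells.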

[1] = 12 h, 1 µM, compound concentration 1 uM
[2] = 12 h, 10 µM, compound concentration 10 uM
[3] = 24 h, 1 µM, compound concentration 1 uM
[4] = 24 h, 10 µM, compound concentration 10 uM
[5] = 48 h, 1 µM, compound concentration 1 uM
[6] = 48 h, 10 µM, compound concentration 10 uM

## CN1CCN2c3ccccc3Cc3ccccc3C2C1.Cl (stereo not given) [MIANSERIN HYDROCHLORIDE]
[1]
  Population Apoptotic (%): 91% and 83%
  Population Fragmented Nuclei (%): 35% and 16%
  Population Healthy Nuclei (%): 56% and 77%
  Population Hoechst High Intensity Objects (%): 3% and 1%
  Population Membrane Permeable-Phenotype (%): 7% and 3%
  Population Mitochondria Different-Phenotype (%): 4% and 3%
  Population Mitotic Cells (%): 8% and 16%
  Population Normal (%): 96% and 98%
  Population Pyknosed Nuclei (%): 7% and 5%
  Population Tubulin-Different-Phenotype (%): 5% and 2%
  Total Cell Count: 162 and 109
[2]
  Population Apoptotic (%): 78% and 86%
  Population Fragmented Nuclei (%): 23% and 12%
  Population Healthy Nuclei (%): 68% and 77%
  Population Hoechst High Intensity Objects (%): 2% and 1%
  Population Membrane Permeable-Phenotype (%): 7% and 1%
  Population Mitochondria Different-Phenotype (%): 3% and 2%
  Population Mitotic Cells (%): 21% and 13%
  Population Normal (%): 97% and 98%
  Population Pyknosed Nuclei (%): 8% and 10%
  Population Tubulin-Different-Phenotype (%): 4% and 0%
  Total Cell Count: 277 and 152
[3]
  Population Apoptotic (%): 88% and 75%
  Population Fragmented Nuclei (%): 34% and 23%
  Population Healthy Nuclei (%): 56% and 70%
  Population Hoechst High Intensity Objects (%): 1% and 2%
  Population Membrane Permeable-Phenotype (%): 6% and 4%
  Population Mitochondria Different-Phenotype (%): 1% and 3%
  Population Mitotic Cells (%): 11% and 25%
  Population Normal (%): 98% and 97%
  Population Pyknosed Nuclei (%): 8% and 5%
  Population Tubulin-Different-Phenotype (%): 4% and 3%
  Total Cell Count: 197 and 142
[4]
  Population Apoptotic (%): 69% and 93%
  Population Fragmented Nuclei (%): 21% and 13%
  Population Healthy Nuclei (%): 68% and 77%
  Population Hoechst High Intensity Objects (%): 1% and 2%
  Population Membrane Permeable-Phenotype (%): 9% and 7%
  Population Mitochondria Different-Phenotype (%): 2% and 3%
  Population Normal (%): 98% and 97%
  Population Pyknosed Nuclei (%): 10% and 8%
  Population Tubulin-Different-Phenotype (%): 2%
  Total Cell Count: 319 and 183
[5]
  Population Apoptotic (%): 78%
  Population Fragmented Nuclei (%): 28% and 19%
  Population Healthy Nuclei (%): 65% and 71%
  Population Hoechst High Intensity Objects (%): 2% and 1%
  Population Membrane Permeable-Phenotype (%): 5% and 4%
  Population Mitochondria Different-Phenotype (%): 2% and 3%
  Population Mitotic Cells (%): 21%
  Population Normal (%): 97% and 98%
  Population Pyknosed Nuclei (%): 5% and 9%
  Population Tubulin-Different-Phenotype (%): 4% and 2%
  Total Cell Count: 269 and 206
[6]
  Population Apoptotic (%): 91% and 87%
  Population Fragmented Nuclei (%): 18% and 15%
  Population Healthy Nuclei (%): 71% and 73%
  Population Hoechst High Intensity Objects (%): 4% and 2%
  Population Membrane Permeable-Phenotype (%): 4%
  Population Mitochondria Different-Phenotype (%): 2% and 3%
  Population Mitotic Cells (%): 8% and 12%
  Population Normal (%): 95% and 97%
  Population Pyknosed Nuclei (%): 9% and 11%
  Population Tubulin-Different-Phenotype (%): 1% and 2%
  Total Cell Count: 397 and 285

## CC(=O)NCCc1c(Cc2ccccc2)[nH]c2ccccc12 [LUZINDOLE]
[1]
  Population Apoptotic (%): 72% and 100%
  Population Fragmented Nuclei (%): 25% and 19%
  Population Healthy Nuclei (%): 65% and 77%
  Population Hoechst High Intensity Objects (%): 3% and 2%
  Population Membrane Permeable-Phenotype (%): 3% and 6%
  Population Mitochondria Different-Phenotype (%): 4% and 2%
  Population Normal (%): 96% and 97%
  Population Pyknosed Nuclei (%): 9% and 3%
  Population Tubulin-Different-Phenotype (%): 1% and 2%
  Total Cell Count: 233 and 134
[2]
  Population Apoptotic (%): 81% and 76%
  Population Fragmented Nuclei (%): 26% and 13%
  Population Healthy Nuclei (%): 65% and 78%
  Population Hoechst High Intensity Objects (%): 2% and 1%
  Population Membrane Permeable-Phenotype (%): 8% and 5%
  Population Mitochondria Different-Phenotype (%): 3% and 2%
  Population Mitotic Cells (%): 18% and 23%
  Population Normal (%): 97% and 98%
  Population Pyknosed Nuclei (%): 7%
  Population Tubulin-Different-Phenotype (%): 4% and 3%
  Total Cell Count: 291 and 179
[3]
  Population Apoptotic (%): 90% and 88%
  Population Fragmented Nuclei (%): 19% and 18%
  Population Healthy Nuclei (%): 68% and 70%
  Population Hoechst High Intensity Objects (%): 4% and 0%
  Population Membrane Permeable-Phenotype (%): 2% and 5%
  Population Mitochondria Different-Phenotype (%): 3% and 1%
  Population Mitotic Cells (%): 10% and 11%
  Population Normal (%): 95% and 99%
  Population Pyknosed Nuclei (%): 12% and 10%
  Population Tubulin-Different-Phenotype (%): 3% and 4%
  Total Cell Count: 260 and 156
[4]
  Population Apoptotic (%): 88% and 85%
  Population Fragmented Nuclei (%): 25% and 11%
  Population Healthy Nuclei (%): 66% and 80%
  Population Hoechst High Intensity Objects (%): 2% and 0%
  Population Membrane Permeable-Phenotype (%): 6%
  Population Mitochondria Different-Phenotype (%): 3% and 1%
  Population Mitotic Cells (%): 12% and 15%
  Population Normal (%): 97% and 99%
  Population Pyknosed Nuclei (%): 7% and 8%
  Population Tubulin-Different-Phenotype (%): 4% and 3%
  Total Cell Count: 342 and 236
[5]
  Population Apoptotic (%): 91% and 80%
  Population Fragmented Nuclei (%): 16% and 11%
  Population Healthy Nuclei (%): 74% and 77%
  Population Hoechst High Intensity Objects (%): 2% and 1%
  Population Membrane Permeable-Phenotype (%): 3% and 8%
  Population Mitochondria Different-Phenotype (%): 2% and 1%
  Population Mitotic Cells (%): 8% and 20%
  Population Normal (%): 97% and 98%
  Population Pyknosed Nuclei (%): 9% and 11%
  Population Tubulin-Different-Phenotype (%): 2% and 4%
  Total Cell Count: 395 and 217
[6]
  Population Apoptotic (%): 89% and 100%
  Population Fragmented Nuclei (%): 21% and 11%
  Population Healthy Nuclei (%): 69% and 82%
  Population Hoechst High Intensity Objects (%): 2% and 1%
  Population Membrane Permeable-Phenotype (%): 6% and 5%
  Population Mitochondria Different-Phenotype (%): 3% and 2%
  Population Mitotic Cells (%): 10% and 0%
  Population Normal (%): 97% and 98%
  Population Pyknosed Nuclei (%): 8% and 5%
  Population Tubulin-Different-Phenotype (%): 3%
  Total Cell Count: 446 and 354
